The full list was thinned out, with hits kept by preference.
UPR CHOP act: activators of apoptotic arm of unfolded protein response (CHOP); CHO-CHOP luciferase reporter, UPR activation, luminescence; percent of tunicamycin response over DMSO baseline; activation, % at 10 µM; 0.34% of 330,000 active;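 active = at 10 µM dose, activation of 40% or more, normalized to positive control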;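 also: 100% = tunicamycin at 10 µg/mL and 0% = DMSO alone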
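System: CHO CHOP reporter cells. Amount: 500 cells per well. Buffer or medium: F12 medium, 10% FBS. Compound dosing: one dose, 10 µM in 0.5% DMSO. Incubation: 6 h compound exposure at 37 °C after overnight seeding. Technique: Steady-Glo luciferase luminescence. Benchmarks: tunicamycin and DMSO controls.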
CHOP inh: inhibitors of CHOP induction in ER stress response | CHO-K1 CHOP-promoter luciferase, tunicamycin-induced, 15-18 h | inhibition, % at 10 µM | 3.8% of 220,000 active;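 active = compounds that reduced the stress-induced luciferase reporter signal by more than about 70% of percent inhibition, limit read from the data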;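 also: 0% = tunicamycin plus vehicle and 100% = wells without tunicamycin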
UPR XBP1 act: adaptive UPR (XBP1) activation | CHO-XBP1 luciferase reporter, IRE1-XBP1 UPR activation, luminescence; percent of tunicamycin response, DMSO as zero | activation, % at 20 µM | 0.33% of 330,000 active | AID 463104;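 active = versus positive control, 20 µM dose yields 30% or more activation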;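 also: 100% = tunicamycin at 10 µg/mL and 0% = DMSO only wells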
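Material: CHO-XBP1 cells stably carrying IRE1-XBP1-driven luciferase reporter / Amount: 1000 cells per well / Compound: 20 µM, 1% DMSO / Times: 6 h treatment, 37 °C / Detection: luciferase luminescence / Measure: % activation of reporter signal versus tunicamycin and DMSO controls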
Bfl-1 A1 inh: inhibitors of the anti-apoptotic protein A1, read as caspase activation; 0.066% of 330,000 active; MEF A1-2A-BIM cells, Caspase-Glo 3/7 luminescence, 3 h; percent of clofoctol response, vehicle zero; caspase activation, % (concentration not given with the values);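 active = over half of replicate activation scores above 10%, or exactly half above 10 with the replicate mean above 10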
* hit, by the source's call; . = no result given.

SMILES	UPR CHOP act	CHOP inh	UPR XBP1 act	Bfl-1 A1 inh
Cn1c(=O)n(C)c2cc(S(=O)(=O)N3CCN(c4ccccc4)CC3)ccc21	-1	-3	-3	1
Cc1cc(Cl)ccc1Oc1ccc(C(N)=O)cc1[N+](=O)[O-]	1	81*	0	1
O=C(Nc1ccc(Cl)cc1Cl)c1cccc(N2C(=O)C=CC2=O)c1	5	.	-4	14*
COc1cc(CNC2CCCC2)cc(Cl)c1OCc1ccccc1Cl	-2	74*	14	1
Cc1ccc(-c2onc3ccc(Cl)cc23)cc1	1	64	-1	1
CCn1c(SCC(=O)Nc2nc(C)cs2)nnc1-c1ccncc1	-1	.	-3	0
CCOC(=O)C1CCCN(S(=O)(=O)c2ccc(NC(C)=O)cc2)C1 (stereo not drawn)	-1	10	1	0
CSCCC(NC(=O)c1cccc(C)c1)C(=O)Nc1sccc1C(N)=O (stereo not drawn)	-1	.	-3	1
CCOP(=O)(c1ccccc1)c1nc(-c2ccccc2C)oc1N1CCCCC1 (stereo not drawn)	-1	91*	-2	-2
Cn1c(SCc2c(Cl)cccc2Cl)nc(C(F)(F)F)cc1=O	1	82*	2	0
CN(C)C(=O)c1cccc(-c2csc(N3CCC(C(N)=O)CC3)n2)c1	5	.	2	0
COc1ccc(CN(CCC(c2ccccc2)c2ccc(OC(C)C)cc2)C(=O)CCl)cc1OC (stereo not drawn)	-9	110*	-6	3
CC(=O)O/N=C(/c1nonc1N)N1CCN(c2ccc([N+](=O)[O-])cc2Cl)CC1	0	39	1	2
Nc1nonc1-n1nnc(C(=O)N/N=C/c2ccc(Br)cc2)c1CN1CCOCC1	3	.	-2	3
Cc1ccc(C(=O)Nc2ccc(C(=O)O)cc2NC(=O)c2ccc(C)cc2)cc1	-1	.	-7	1
CCCCCNc1nc(-c2ccccc2)nc(-n2ccnc2)n1	3	72*	0	1
CCCCNC(=O)CSc1nc2ccccc2c(=O)n1Cc1ccc2c(c1)OCO2	-2	86*	-1	2
O=[N+]([O-])c1ccc(O)c(-c2nc(-c3ccccc3)c(-c3cccs3)[nH]2)c1	7	85*	9	-1
CC(CCc1ccccc1)NC(=O)c1ccc(C(=O)NC(C)CCc2ccccc2)cc1 (stereo not drawn)	3	82*	-3	1
COCCCNC(=S)NNC(=O)c1cc(C2CC2)nc2ccccc12	2	.	-4	0
N#CC1=C(N)OC2=C(C(=O)CCC2)C1c1cc2c(cc1Br)OCO2 (stereo not drawn)	-1	.	-4	0
O=C(CCc1ccc(S(=O)(=O)N2CCOCC2)cc1)OCC(=O)c1ccccc1	-1	.	-1	2
Cc1ccccc1S(=O)(=O)c1c(C)cc(C)n(CC(C)C)c1=O	0	86*	0	1
NC(=O)CC(NC(=O)Cc1cccc2ccccc12)c1ccc(NCCc2ccccc2F)c([N+](=O)[O-])c1 (stereo not drawn)	-1	91*	-1	-1
O=C(NC1CCCCC1)C(c1ccc(F)cc1)N(Cc1cccs1)C(=O)CN1C(=O)c2ccccc2S1(=O)=O (stereo not drawn)	6	91*	11	1
SMILES	UPR CHOP act	CHOP inh	UPR XBP1 act	Bfl-1 A1 inh
CC1CCN(S(=O)(=O)c2ccc(NC(=O)CCNC(=O)c3ccc(Cl)cc3)cc2)CC1	1	.	3	.
COC(=O)c1ccc2nc(NC(=O)C(C)C)sc2c1	5	-22	3	-5
Cc1cc([N+](=O)[O-])ccc1N1C(=O)c2ccc(C(=O)Nc3ccccc3C(=O)O)cc2C1=O	0	.	3	0
O=C(CN(Cc1ccc(F)cc1)C(=O)CNS(=O)(=O)c1ccccc1)NCc1ccco1	2	.	-7	1
NC(=O)COC(=O)c1ccc(Cl)c(S(=O)(=O)N(Cc2ccccc2)c2ccc(Cl)cc2)c1	-2	85*	-1	-1
CCN1C(=O)C(=O)N(CC(=O)Nc2ccccc2OC(F)F)C1=O	-1	.	1	-2
CC1=CC(=O)c2c(O)ccc(O)c2C1=O	.	106*	.	0
Cc1cc2ccccn2c1C(=O)c1ccc(N/N=C/c2ccc(C(=O)O)cc2)c([N+](=O)[O-])c1	.	103*	.	.
Cc1ccc(N2CC(C(=O)OCC(=O)c3c(N)n(CC(C)C)c(=O)n(C)c3=O)CC2=O)cc1 (stereo not drawn)	0	.	0	-1

Compound activity deposited in PubChem BioAssay by several laboratories.
